Test results: ChEMBL document CHEMBL1129288, “Design and synthesis of non-peptide Ras CAAX mimetics as potent farnesyltransferase inhibitors” (J Med Chem, 1996)

Tests used:
[1] = target: T1, Protein farnesyltransferase (Homo sapiens, UniProt P49354+P49356); assay: In vitro inhibition of Farnesyltransferase; type: protein-complex assay
Summary of the method: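 Partially purified FTase from human Burkitt lymphoma (Daudi) cells, incubated with [³H]FPP and recombinant H-Ras-CVLS for 30 min at 37 °C.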

[2] = target: Geranylgeranyl transferase type I (Homo sapiens, UniProt P49354+P53609); assay: In vitro inhibition of Geranylgeranyl transferase type I; type: protein-complex assay
Summary of the method: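 Partially purified GGTase I from human Burkitt lymphoma (Daudi) cells, incubated for 30 min at 37 °C.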

[3] = target: T1, Protein farnesyltransferase; assay: Inhibition of human Burkitt lymphoma (Daudi) cell farnesyltransferase; conditions: target entry is the homologue from another species

In the case of Cc1cccc(-c2ccc(NC[C@@H](N)CS)cc2)c1, the IC50 [1] is reported as 0.71 µM and the IC50 [2] is reported as greater than 100 µM.

COc1cc(NC[C@@H](N)CS)ccc1-c1cccc(C(=O)O)c1 showed an IC50 [1] of 0.04 µM and an IC50 [2] of 43.6 µM.

With N[C@@H](CS)CNc1ccc(-c2ccccc2C(=O)O)cc1 the IC50 [2] was 140 µM and the IC50 [3] was 0.543 µM.

Work on N[C@@H](CS)CNc1ccc(-c2cccc(C(=O)O)c2)cc1 yielded an IC50 [1] of 0.114 µM and an IC50 [2] of 100 µM.

COC(=O)c1cccc(-c2ccc(NC[C@@H](N)CS)cc2)c1 gave an IC50 [1] of 0.917 µM and an IC50 [2] greater than 100 µM.

For CC[C@H](C)[C@H](NC(=O)[C@@H](NC(=O)[C@@H](N)CS)C(C)C)C(=O)N[C@@H](CCSC)C(=O)O, the IC50 [1] was 0.2 µM.

N[C@@H](CS)CNc1ccc(-c2ccccc2)cc1 showed an IC50 [1] of 1.07 µM and an IC50 [2] greater than 100 µM.

In the case of N[C@@H](CS)C(=O)NCc1cccc(-c2cccc(C(=O)O)c2)c1, the IC50 [1] is reported as 100 µM and the IC50 [2] is reported as greater than 100 µM.

In the case of CSCC[C@H](NC(=O)c1ccc(NC(=O)[C@@H](N)CS)cc1)C(=O)O, the IC50 [1] is reported as 0.15 µM.

N[C@@H](CS)C(=O)Nc1ccc(-c2cccc(C(=O)O)c2)cc1 showed an IC50 [1] of 13.5 µM and an IC50 [2] of 100 µM.

With N[C@@H](CS)CNCc1cccc(-c2cccc(C(=O)O)c2)c1 the IC50 [1] was 11 µM and the IC50 [2] was 35 µM.

N[C@@H](CS)CNc1ccc(-c2ccc(C(=O)O)cc2)cc1 was tested, and the IC50 [2] was greater than 100 µM.
